# Assay results published in ChEMBL document CHEMBL4229342, “Synthesis of novel proxyphylline derivatives with dual Anti-Candida albicans and anticancer activity” (Eur J Med Chem, 2018).
# Activity calls are given as the source filed them. The calls are words filed in the database; no cut-off is given here.
# What was measured:
# Candida albicans [1] = test: (§1) Antifungal activity against Candida albicans ATCC 90028 infected in Galleria mellonella larvae infected with 20 uM compound pre-treated cell suspensions assessed as reduction in larval hemocytes incubated in dark for 144 hrs at 30 degC and measured every 24 hrs by hematoxylin and eosin staining-based light microscopic analysis; format: functional, organism-based
# Candida albicans [2] = test: Antibiofilm activity in Candida albicans ATCC 90028 assessed as cell membrane lysis at 20 uM after 18 hrs by acridine orange/ethidium bromide staining-based confocal laser scanning fluorescence microscopic analysis; format: functional, organism-based
# Outline: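 Unfixed biofilm cells were dual-stained in situ with acridine orange and ethidium bromide, each at 100 µg/mL. Confocal fluorescence and DIC imaging scored green AO nuclei, crescent-shaped chromatin, reddish-orange late apoptotic/necrotic cells and EB uptake, against untreated control biofilm. […]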
# Candida albicans [3] = test: Fungicidal activity against Candida albicans ATCC 90028 assessed as log reduction in cell viability at 10 uM in RPMI medium in absence of sorbitol; format: functional
# Candida albicans [4] = test: Fungicidal activity against Candida albicans ATCC 90028 assessed as reduction in cell viability in RPMI medium in presence of sorbitol; format: functional
# Candida albicans [5] = test: Inhibition of biofilm formation of Candida albicans ATCC 90028 up to 248 uM […] by XTT assay; format: functional, organism-based
# Candida albicans [6] = test: Induction of apoptosis in Candida albicans ATCC 90028 protoplast assessed as late apoptotic cells at 248 uM after 48 hrs Annexin V-FITC/propidium iodide staining based flow cytometric analysis (reference value: 0.3 +/- 0.30%); format: functional
# Candida albicans [7] = test: Disruption of cell wall in Candida albicans SC5314 assessed as decrease in chitin level by measuring chitin mean staining index at 248 uM after 18 hrs by calcofluor white staining-based flow cytometric analysis (reference value: 496 +/- 51); format: functional
# Candida albicans [8] = test: Antifungal activity against Candida albicans ATCC 90028 assessed as reduction in cell viability at 38 uM after 48 hrs in presence of ergosterol by XTT assay; format: functional
# Candida albicans [9] = test: Antifungal activity against Candida albicans ATCC 90028 infected in Galleria mellonella larvae infected with 31 uM compound pre-treated cell suspensions assessed as larvae survival incubated in dark for 144 hrs at 30 degC and measured every 24 hrs (reference value: 80%); format: functional
# Candida albicans [10] = test: as §1, with “31” for “20”, “fat body formation” for “larval hemocytes incubated”; format: functional, organism-based
# Candida albicans [11] = test: Antibiofilm activity in Candida albicans ATCC 90028 assessed as beta-glucan uniform distribution at 248 uM after 18 hrs by Congo red staining-based confocal laser scanning microscopic analysis; format: functional, organism-based
# Outline: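 Mature C. albicans biofilm cells were stained with 2% Congo Red to detect β-glucan exposure. They were imaged by confocal laser scanning microscopy as fluorescence and fluorescence/DIC overlays. Treated biofilms were compared with untreated control biofilm.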
# [12] = In-vitro chitinolytic activity of the compound assessed as p-nitrophenyl release from N-acetyl-beta-D-glucosaminide at 248 uM by chitinolytic activity assay; format: functional
# Candida albicans [13] = test: Induction of exochitinase release in Candida albicans ATCC 90028 assessed as p-nitrophenyl release from chitobioside substrate C at 248 uM by chitinolytic activity assay; format: functional, organism-based
Structure (SMILES),Activity (Candida albicans [1]),Activity (Candida albicans [2]),log(activity) (Candida albicans [3]),MFC (Candida albicans [4]) [µM],inhibition (Candida albicans [5]),Activity (Candida albicans [6]) [%],Activity_index (Candida albicans [7]),Activity (Candida albicans [8]) [%],survival at 31 µM (Candida albicans [9]) [%],Activity (Candida albicans [10]),Activity (Candida albicans [11]),Activity [12] [µmol/min],Activity (Candida albicans [13])
CC(Cn1cnc2c1c(=O)n(C)c(=O)n2C)OCc1cn(CCCn2nc3c(Br)c(Br)c(Br)c(Br)c3n2)nn1 (stereo not drawn),Active,Active,6.81,10,,,,,,,,,
CC(CN1c2ccccc2Sc2ccccc21)OC(=O)OC(C)Cn1cnc2c1c(=O)n(C)c(=O)n2C (stereo not drawn),,,,,inactive,0.1,550,92,95,Active,inactive,0.01 to 0.03,inactive
